≈ marks a conversion by molar mass, not a printed value.
Assays:
[1] = tested on: Candida albicans; test: Antifungal activity against 48 hrs cultures of 10^8 cells/ml Candida albicans ATCC 90028 biofilms by XTT reduction assay; conditions: ATCC 90028, 48 h
[2] = tested on: Candida albicans; test: Antifungal activity against 24 hrs cultures of 10^7 cells/ml Candida albicans ATCC 90028 biofilms by XTT reduction assay; type: functional
Summary of the method: (§1)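 Washed late-exponential cells at 1 × 10^7 cells/ml in YNB + 100 mM glucose were adhered 1.5 h at 37°C with shaking at 75 rpm, washed, then grown 24 or 48 h at 37°C, 75 rpm. Biofilms were washed and exposed 24 or 48 h at 37°C to twofold dilutions in RPMI + 2% glucose. Read by XTT at A490. MIC50 is 50% reduction vs drug-free control. Three experiments, four replicates.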

[3] = tested on: Candida albicans; test: Antifungal activity against 24 hrs cultures of 10^7 cells/ml Candida albicans ATCC 90028 biofilms by XTT reduction method; type: functional
Summary of the method: as §1

[4] = tested on: Candida albicans; test: Antifungal activity against 48 hrs cultures of 10^7 cells/ml biofilm-derived Candida albicans BF-1 planktonic cells hrs by XTT reduction method; type: functional
Summary of the method: (§2)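 Biofilms grown from 1 × 10^7 cells/ml (YNB + 100 mM glucose, 1.5 h adherence, 37°C, 75 rpm) for 24 or 48 h, washed, scraped and moved to wells of serially double-diluted drugs. Incubated with drug 24 or 48 h, then XTT–menadione read at 490 nm. MIC50 = 50% reduction versus drug-free control.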

[5] = tested on: Candida albicans; test: Antifungal activity against 10^8 cells/ml Candida albicans SC5314 planktonic cells by XTT reduction assay; type: functional
Summary of the method: (§3)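 High-density planktonic suspensions (10^7 or 10^8 cells/ml) added to serially double-diluted drugs as in the NCCLS setup, run in parallel in RPMI 1640 + 2% glucose and YNB + 100 mM glucose. Viability read by XTT (1 mg/ml) with menadione (0.4 mM stock, 5:1), 3 h dark at 37°C, A490 minus blank wells. MIC50 = lowest concentration giving 50% reduction versus drug-free control.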

[6] = tested on: Candida albicans; test: Antifungal activity against 24 hrs cultures of 10^7 cells/ml Candida albicans BF-1 planktonic cells by XTT reduction method; type: functional
Summary of the method: (§4)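 Age-matched planktonic cultures were grown from the same 1 × 10^7 cells/ml YNB + 100 mM glucose suspension under the biofilm conditions for 24 or 48 h. They were tested against twofold drug dilutions by XTT reduction (3 h at 37°C in the dark, A490 minus blank). MIC50 is 50% reduction vs drug-free control.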

[7] = tested on: Candida albicans; test: Antifungal activity against 24 hrs cultures of 10^7 cells/ml biofilm-derived Candida albicans ATCC 90028 planktonic cells hrs by XTT reduction method; type: functional
Summary of the method: as §2

[8] = tested on: Candida albicans; test: Antifungal activity against 10^3 cells/ml Candida albicans ATCC 90028 by NCCLS method; type: functional
Summary of the method: (§5)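 Planktonic broth microdilution per NCCLS (CLSI): inoculum from 24-h SDA cultures adjusted to 0.5 McFarland at 520 nm, diluted in RPMI 1640 to about 0.5 × 10^3 to 2.5 × 10^3 cells/ml. Cells exposed to twofold drug dilutions, incubated 35°C for 48 h, then MIC read. Three separate occasions.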

[9] = tested on: Candida albicans; test: Antifungal activity against 24 hrs cultures of 10^7 cells/ml biofilm-derived Candida albicans BF-1 planktonic cells hrs by XTT reduction method; type: functional
Summary of the method: (§6)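 Biofilms grown 24 or 48 h from 1 × 10^7 cells/ml were washed, scraped and transferred into plates of twofold serially diluted drugs. They were incubated 24 or 48 h. MIC was read by XTT reduction (3 h at 37°C in the dark, A490 minus blank) as 50% reduction vs drug-free control.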

[10] = tested on: Candida albicans; test: Antifungal activity against 24 hrs cultures of 10^7 cells/ml Candida albicans ATCC 90028 planktonic cells by XTT reduction method; type: functional
Summary of the method: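 Standard 1 × 10^7 cells/ml suspension in YNB + 100 mM glucose propagated planktonically 24 h alongside age-matched biofilms, then exposed to twofold drug dilutions. Metabolic activity read by XTT–menadione reduction, 3 h dark, 37°C, A490 background-subtracted. MIC50 is the 50% reduction point versus drug-free control.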

[11] = tested on: Candida albicans; test: Antifungal activity against 10^3 cells/ml Candida albicans SC5314 by NCCLS method; type: functional
Summary of the method: as §5

[12] = tested on: Candida albicans; test: Antifungal activity against 48 hrs cultures of 10^7 cells/ml Candida albicans BF-1 planktonic cells by XTT reduction method; type: functional
Summary of the method: as §4

[13] = tested on: Candida albicans; test: Antifungal activity against 24 hrs cultures of 10^7 cells/ml Candida albicans SC5314 biofilms by XTT reduction assay; type: functional; conditions: SC5314, 24 h
Summary of the method: as §1

[14] = tested on: Candida albicans; test: Antifungal activity against 10^5 cells/ml wild-type Candida albicans BF-1 by EUCAST method; type: functional
Summary of the method: (§7)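 EUCAST AFST planktonic broth microdilution: RPMI 1640 plus 2% glucose, inoculum 0.5 × 10^5 to 2.5 × 10^5 cells/ml, twofold drug dilutions. Performed on three different occasions.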

[15] = tested on: Candida albicans; test: Antifungal activity against 10^5 cells/ml Candida albicans ATCC 90028 by EUCAST method; type: functional
Summary of the method: as §7

[16] = tested on: Candida albicans; test: Antifungal activity against 10^8 cells/ml Candida albicans ATCC 90028 planktonic cells by XTT reduction assay; type: functional
Summary of the method: as §3

[17] = tested on: Candida albicans; test: Ratio of MIC for 10^8 cells/ml wild-type Candida albicans BF-1 to MIC for 10^7 cells/ml wild-type Candida albicans BF-1 grown as planktonic cells; type: functional
Summary of the method: as §3

[18] = tested on: Candida albicans; test: Antifungal activity against 48 hrs cultures of 10^7 cells/ml biofilm-derived Candida albicans ATCC 90028 planktonic cells hrs by XTT reduction method; type: functional
Summary of the method: as §6

[19] = tested on: Candida albicans; test: Antifungal activity against 10^3 cells/ml wild-type Candida albicans BF-1 by NCCLS method; type: functional
Summary of the method: as §5

[20] = tested on: Candida albicans; test: Antifungal activity against 48 hrs cultures of 10^8 cells/ml wild-type Candida albicans BF-1 biofilms by XTT reduction assay; conditions: BF-1, 48 h
[21] = tested on: Candida albicans; test: Antifungal activity against 24 hrs cultures of 10^7 cells/ml wild-type Candida albicans BF-1 biofilms by XTT reduction assay; type: functional
Summary of the method: as §1

[22] = tested on: Candida albicans; test: Antifungal activity against 10^7 cells/ml wild-type Candida albicans BF-1 planktonic cells by XTT reduction assay; type: functional
Summary of the method: as §3

[23] = tested on: Candida albicans; test: Antifungal activity against 48 hrs cultures of 10^7 cells/ml Candida albicans ATCC 90028 biofilms by XTT reduction method; type: functional
Summary of the method: as §1

[24] = tested on: Candida albicans; test: Antifungal activity against 24 hrs cultures of 10^7 cells/ml Candida albicans BF-1 biofilms by XTT reduction method; type: functional
Summary of the method: as §1

[25] = tested on: Candida albicans; test: Antifungal activity against 48 hrs cultures of 10^7 cells/ml Candida albicans BF-1 biofilms by XTT reduction method; type: functional
Summary of the method: as §1

[26] = tested on: Candida albicans; test: Antifungal activity against 48 hrs cultures of 10^7 cells/ml Candida albicans ATCC 90028 planktonic cells by XTT reduction method; type: functional
Summary of the method: as §4

[27] = tested on: Candida albicans; test: Antifungal activity against 10^7 cells/ml Candida albicans ATCC 90028 planktonic cells by XTT reduction assay; type: functional
Summary of the method: as §3

[28] = tested on: Candida albicans; test: Antifungal activity against 10^8 cells/ml wild-type Candida albicans BF-1 planktonic cells by XTT reduction assay; type: functional
Summary of the method: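 Planktonic suspensions at 1 × 10^8 cells/ml added to twofold serial drug dilutions in 96-well plates (NCCLS format). Run in parallel in RPMI 1640 + 2% glucose and YNB + 100 mM glucose. Readout by XTT reduction: XTT–menadione in PBS, 3 h at 37°C in the dark, A490 minus blank. MIC50 is 50% reduction vs drug-free control.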

[29] = tested on: Candida albicans; test: Antifungal activity against 48 hrs cultures of 10^7 cells/ml wild-type Candida albicans BF-1 biofilms by XTT reduction assay; type: functional
Summary of the method: as §1

[30] = tested on: Candida albicans; test: Antifungal activity against 48 hrs cultures of 10^7 cells/ml Candida albicans ATCC 90028 biofilms by XTT reduction assay; type: functional
Summary of the method: as §1

Nc1nc(=O)[nH]cc1F [FLUCYTOSINE]
MIC [1]: > 420 µg/mL | MIC ([2]; ATCC 90028, 24 h): > 420 µg/mL | MIC ([3]; ATCC 90028, 24 h): > 420 µg/mL | MIC ([4]; BF-1, 48 h): > 420 µg/mL | MIC [5]: > 420 µg/mL | MIC ([6]; BF-1, 24 h): > 420 µg/mL | MIC ([7]; ATCC 90028, 24 h): > 420 µg/mL | MIC [8]: 0.8 µg/mL (≈ 6.2 µM) | MIC ([9]; BF-1, 24 h): > 420 µg/mL | MIC ([10]; ATCC 90028, 24 h): > 420 µg/mL | MIC [11]: 0.8 µg/mL (≈ 6.2 µM) | MIC ([12]; BF-1, 48 h): > 420 µg/mL | MIC [13]: > 420 µg/mL | MIC [14]: 0.8 µg/mL (≈ 6.2 µM) | MIC [15]: 0.8 µg/mL (≈ 6.2 µM) | MIC [16]: > 420 µg/mL | Ratio [17]: >1000 | MIC ([18]; ATCC 90028, 48 h): > 420 µg/mL | MIC [19]: 0.8 µg/mL (≈ 6.2 µM) | MIC [20]: > 420 µg/mL | MIC ([21]; BF-1, 24 h): > 420 µg/mL | MIC [22]: 6.5 µg/mL (≈ 50.4 µM) | MIC ([23]; ATCC 90028, 48 h): > 420 µg/mL | MIC ([24]; BF-1, 24 h): > 420 µg/mL | MIC ([25]; BF-1, 48 h): > 420 µg/mL | MIC ([26]; ATCC 90028, 48 h): > 420 µg/mL | MIC [27]: 6.5 µg/mL (≈ 50.4 µM) | MIC [28]: > 420 µg/mL

CC(=O)N1CCN(c2ccc(OCC3COC(Cn4ccnc4)(c4ccc(Cl)cc4Cl)O3)cc2)CC1 (stereo unspecified) [KETOCONAZOLE]
MIC [1]: 64 µg/mL (≈ 120 µM) | MIC ([2]; ATCC 90028, 24 h): 64 µg/mL (≈ 120 µM) | MIC ([3]; ATCC 90028, 24 h): > 64 µg/mL | MIC ([4]; BF-1, 48 h): > 64 µg/mL | MIC [5]: > 64 µg/mL | MIC ([6]; BF-1, 24 h): 16 µg/mL (≈ 30.1 µM) | MIC ([7]; ATCC 90028, 24 h): > 64 µg/mL | MIC [8]: 0.125 µg/mL (≈ 0.235 µM) | MIC ([9]; BF-1, 24 h): > 64 µg/mL | MIC ([10]; ATCC 90028, 24 h): 8 µg/mL (≈ 15.1 µM) | MIC [11]: 0.125 µg/mL (≈ 0.235 µM) | MIC ([12]; BF-1, 48 h): > 64 µg/mL | MIC [13]: > 64 µg/mL | MIC [14]: 0.125 µg/mL (≈ 0.235 µM) | MIC [15]: 0.125 µg/mL (≈ 0.235 µM) | MIC [16]: 64 µg/mL (≈ 120 µM) | Ratio [17]: 256 | MIC ([18]; ATCC 90028, 48 h): > 64 µg/mL | MIC [19]: 0.125 µg/mL (≈ 0.235 µM) | MIC [20]: > 64 µg/mL | MIC ([21]; BF-1, 24 h): > 64 µg/mL | MIC [22]: 16 µg/mL (≈ 30.1 µM) | MIC ([23]; ATCC 90028, 48 h): > 64 µg/mL | MIC ([24]; BF-1, 24 h): > 64 µg/mL | MIC ([25]; BF-1, 48 h): > 64 µg/mL | MIC ([26]; ATCC 90028, 48 h): > 64 µg/mL | MIC [27]: 8 µg/mL (≈ 15.1 µM) | MIC [28]: > 64 µg/mL

NYSTATIN
MIC [2]: 16 µg/mL | MIC [3]: 16 µg/mL | MIC [4]: 16 µg/mL | MIC [6]: 4 µg/mL | MIC [29]: 32 µg/mL | MIC [30]: 16 µg/mL | MIC [7]: 2 µg/mL | MIC [8]: 1 µg/mL | MIC [9]: 4 µg/mL | MIC [10]: 2 µg/mL | MIC [12]: 16 µg/mL | MIC [14]: 2 µg/mL | MIC [15]: 1 µg/mL | MIC [16]: 8 µg/mL | Ratio [17]: 8 | MIC [18]: 8 µg/mL | MIC [19]: 2 µg/mL | MIC [21]: 32 µg/mL | MIC [22]: 2 µg/mL | MIC [23]: 16 µg/mL | MIC [24]: 32 µg/mL | MIC [25]: 32 µg/mL | MIC [26]: 8 µg/mL | MIC [27]: 2 µg/mL | MIC [28]: 16 µg/mL
